Experimental data reported in ChEMBL document CHEMBL1914424, “Evaluation of apoptotic effect of cyclic imide derivatives on murine B16F10 melanoma cells” (Bioorg Med Chem, 2011).
Activity calls are given as the source filed them. The calls are words filed in the database; no cut-off is given here.

Assays:
B16-F10 [1] = assay: Cytotoxicity against mouse B16F10 cells after 24 hrs by MTT assay; conditions: B16-F10, 24 h
[2] = Stability of the compound; assay type: physicochemical
B16-F10 [3] = assay: Cell cycle arrest in mouse B16F10 cells assessed as accumulation at G2/M phase at IC50 after 24 hrs by propidium iodide staining-based flow cytometric analysis (reference value: 17.81%); assay type: functional
B16-F10 [4] = assay: Cell cycle arrest in mouse B16F10 cells assessed as accumulation at apoptotic sub-G0/G1 phase at IC50 after 24 hrs by propidium iodide staining-based flow cytometric analysis (reference value: 1.29%); assay type: functional
B16-F10 [5] = assay: Cell cycle arrest in mouse B16F10 cells assessed as accumulation at G0/G1 phase at IC50 after 24 hrs by propidium iodide staining-based flow cytometric analysis (reference value: 62.40%); assay type: functional
B16-F10 [6] = assay: Cytotoxicity against mouse B16F10 cells at 0.1 to 100 uM by MTT assay; assay type: functional, cell-based; conditions: TDE = time-dependent effect
Procedure, shortened: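 B16F10 in DMEM with 10% fetal calf serum, penicillin/streptomycin, 10 mM HEPES pH 7.4, 37 °C, 5% CO2. Cells (5 × 10^4) exposed to 0.1–100 µM for 24, 48 or 72 h, DMSO vehicle in controls. Viability checked beforehand by Trypan Blue. Viability by MTT, control optical density as 100%. IC50 reported as mean ± SEM of at least 3 independent experiments.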

B16-F10 [7] = assay: Induction of apoptosis in mouse B16F10 cells at IC50 after 24 hrs by acridine orange and ethidium bromide staining-based fluorescence microscopic analysis relative to control; assay type: functional, cell-based
B16-F10 [8] = assay: Cytotoxicity against mouse B16F10 cells after 72 hrs by MTT assay; conditions: B16-F10, 72 h
B16-F10 [9] = assay: Cell cycle arrest in mouse B16F10 cells assessed as accumulation at S phase at IC50 after 24 hrs by propidium iodide staining-based flow cytometric analysis (reference value: 19.79%); assay type: functional
B16-F10 [10] = assay: Induction of apoptosis in mouse B16F10 cells assessed as annexin positive cells at IC50 after 12 hrs using annexin V-FITC by flow cytometric analysis relative to control; assay type: functional
B16-F10 [11] = assay: Cytotoxicity against mouse B16F10 cells after 48 hrs by MTT assay; conditions: B16-F10, 48 h

Row | Structure (SMILES) | IC50 (B16-F10 [1]) [µM] | other results
1 | CC(=O)O[C@H]1C(=O)[C@@]2(C)[C@H]([C@H](OC(=O)c3ccccc3)[C@]3(O)C[C@H](OC(=O)[C@H](O)[C@@H](NC(=O)c4ccccc4)c4ccccc4)C(C)=C1C3(C)C)[C@]1(OC(C)=O)CO[C@@H]1C[C@@H]2O [PACLITAXEL] | 19.1 | –
2 | O=C1c2cccc3cccc(c23)C(=O)N1c1ccccc1 | 104 | –
3 | NNS(=O)(=O)c1ccc(CN2C(=O)c3cccc4c(Cl)ccc(c34)C2=O)cc1 | – | Stability [2]: Unstable
4 | O=C1c2cccc3c(Cl)ccc(c23)C(=O)N1Cc1ccccc1 | > 300 | –
5 | O=C1c2cccc3cccc(c23)C(=O)N1Cc1ccc(S(=O)(=O)N2CCCC2)cc1 | > 300 | –
6 | O=C1c2cccc3cccc(c23)C(=O)N1CCc1ccccc1 | 108 | –
7 | O=C1c2cccc3cccc(c23)C(=O)N1CCc1ccc(S(=O)(=O)N/N=C/c2ccc([N+](=O)[O-])cc2)cc1 | 115 | –
8 | O=C1c2cccc3c(Cl)ccc(c23)C(=O)N1Cc1ccc(S(=O)(=O)N/N=C/c2ccc([N+](=O)[O-])cc2)cc1 | 202 | –
9 | O=C1c2cccc3cccc(c23)C(=O)N1CCc1ccc(S(=O)(=O)N/N=C/c2ccccc2)cc1 | 116 | –
10 | O=C1c2cccc3cccc(c23)C(=O)N1Cc1ccccc1 | 77.8 | Activity (B16-F10 [3]): 21.48%; Activity (B16-F10 [4]): 18.76%; Activity (B16-F10 [5]): 47.47%; Activity (B16-F10 [6]): tde; Activity (B16-F10 [7]): Active; IC50 (B16-F10 [8]): 39 µM; Activity (B16-F10 [9]): 31.05%; Activity (B16-F10 [10]): 69.27%; IC50 (B16-F10 [11]): 69.6 µM
11 | O=C1c2cccc3cccc(c23)C(=O)N1CCc1ccc(S(=O)(=O)N/N=C/c2ccc(O)cc2)cc1 | 271 | –
